ChEMBL document CHEMBL3352257, “In silico design of novel 2H-chromen-2-one derivatives as potent and selective MAO-B inhibitors” (Eur J Med Chem, 2015)

Experiments:
Format in all cases: tissue-based
[1] = target: T1, Amine oxidase [flavin-containing] B (Rattus norvegicus, UniProt P19643); assay: Inhibition of Sprague-Dawley rat MAO-B in brain mitochondrial homogenate assessed as 4-hydroxyquinoline by spectrophotometric method
T1 sequence (P19643 whole entry): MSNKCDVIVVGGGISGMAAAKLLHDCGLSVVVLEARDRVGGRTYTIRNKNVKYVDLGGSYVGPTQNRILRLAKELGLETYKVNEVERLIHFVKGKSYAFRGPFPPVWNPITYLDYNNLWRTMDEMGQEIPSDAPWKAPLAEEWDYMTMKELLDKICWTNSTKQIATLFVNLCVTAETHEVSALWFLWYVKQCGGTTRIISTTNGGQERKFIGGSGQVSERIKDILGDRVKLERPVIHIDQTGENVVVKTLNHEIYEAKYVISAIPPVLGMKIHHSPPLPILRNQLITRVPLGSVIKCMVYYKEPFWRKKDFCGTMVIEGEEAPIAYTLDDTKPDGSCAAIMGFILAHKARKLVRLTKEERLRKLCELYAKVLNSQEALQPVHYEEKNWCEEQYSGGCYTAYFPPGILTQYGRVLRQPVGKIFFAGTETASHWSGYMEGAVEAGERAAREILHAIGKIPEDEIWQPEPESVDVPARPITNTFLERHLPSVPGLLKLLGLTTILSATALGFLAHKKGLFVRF

[2] = target: T2, MAO-A (amine oxidase [flavin-containing] A) (Rattus norvegicus, UniProt P21396); assay: Inhibition of Sprague-Dawley rat MAO-A in brain mitochondrial homogenate assessed as 4-hydroxyquinoline at 10 uM by spectrophotometric method
T2 sequence (P21396 whole entry): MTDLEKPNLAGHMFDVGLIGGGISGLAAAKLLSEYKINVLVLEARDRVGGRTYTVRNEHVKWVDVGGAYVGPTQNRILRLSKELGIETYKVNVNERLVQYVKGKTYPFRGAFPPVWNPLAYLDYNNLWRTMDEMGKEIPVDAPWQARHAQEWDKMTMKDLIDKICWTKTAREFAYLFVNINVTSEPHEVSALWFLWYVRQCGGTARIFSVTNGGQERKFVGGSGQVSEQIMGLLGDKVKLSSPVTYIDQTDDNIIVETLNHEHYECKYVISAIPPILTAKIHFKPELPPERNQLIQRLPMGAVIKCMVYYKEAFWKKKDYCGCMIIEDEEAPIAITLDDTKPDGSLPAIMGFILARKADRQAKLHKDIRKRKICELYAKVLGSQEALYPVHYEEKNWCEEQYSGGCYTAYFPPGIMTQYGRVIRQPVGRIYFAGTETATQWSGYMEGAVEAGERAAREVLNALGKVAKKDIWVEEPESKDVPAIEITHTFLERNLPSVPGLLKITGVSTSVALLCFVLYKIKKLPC
Outline: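 Crude mitochondrial fraction from male Sprague-Dawley rat brain (200-250 g) was used at 1 mg/mL and pretreated with (-)-L-deprenyl 250 nM to isolate MAO-A. Compound was given at 10 μM in DMSO (final 5% v/v) with a 5 min preincubation. Kynuramine was added at 90 μM (KM), and 4-hydroxyquinoline formation was read at 314 nm for 5 min. Values are means of 2-3 independent experiments.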

[3] = target: T3, Amine oxidase [flavin-containing] A (Rattus norvegicus, UniProt P21396); assay: Inhibition of Sprague-Dawley rat MAO-A in brain mitochondrial homogenate assessed as 4-hydroxyquinoline by spectrophotometric method
T3 sequence (P21396 whole entry): T2 sequence (P21396 whole entry)
Outline: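 The MAO-A source was a crude male Sprague-Dawley rat brain mitochondrial fraction (1 mg/mL), pretreated with (-)-L-deprenyl 250 nM. Compound in DMSO (final 5% v/v) was preincubated for 5 min, then kynuramine was added at 90 μM (KM). 4-Hydroxyquinoline formation was monitored at 314 nm for 5 min.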

Row | IC50 [1] | inhibition at 10 µM [2] | IC50 [3] | Compound
1 | 32.4 nM | 22% |  | O=c1cc(CCBr)c2ccc(OCc3cccc(Cl)c3)cc2o1
2 | 3800 nM | 1% |  | O=c1cc(CCN2CCCCC2)c2ccc(OCc3cccc(Cl)c3)cc2o1
3 | 1200 nM | 13% |  | O=C(O)CCc1cc(=O)oc2cc(OCc3cccc(Cl)c3)ccc12
4 | 49 nM |  | 95.5 nM | NC(=O)CNc1cc(=O)oc2cc(OCc3cccc(Cl)c3)ccc12
5 | 31600 nM |  |  | O=C(O)COc1cc(=O)oc2cc(OCc3cccc(Cl)c3)ccc12
6 | 12.9 nM | 3% |  | O=c1cc(CCCl)c2ccc(OCc3cccc(Cl)c3)cc2o1
7 | 398 nM |  | 5750 nM | O=C(CCl)Nc1cc(=O)oc2cc(OCc3cccc(Cl)c3)ccc12
8 | 100000 nM |  |  | O=C(O)c1cc(=O)oc2cc(OCc3cccc(Cl)c3)ccc12
9 | 7.41 nM |  | 4680 nM | O=c1cc(CCO)c2ccc(OCc3cccc(Cl)c3)cc2o1
10 | 31600 nM |  |  | CCNC(=O)Nc1cc(=O)oc2cc(OCc3cccc(Cl)c3)ccc12
11 | 15.1 nM |  | 4270 nM | NC(=O)CCc1cc(=O)oc2cc(OCc3cccc(Cl)c3)ccc12
12 | 28.8 nM | 22% |  | N#CCCc1cc(=O)oc2cc(OCc3cccc(Cl)c3)ccc12
